From ChEMBL document CHEMBL1157985, “Antiplasmodial and cytotoxic activity of natural bisbenzylisoquinoline alkaloids” (J Nat Prod, 1999)

How the values were obtained:
Plasmodium falciparum [1] = assay: Antiplasmodial activity against chloroquine-sensitive Plasmodium falciparum D6 infected human erythrocytes as [3H]hypoxanthine uptake after 24 hrs; format: functional, organism-based
Outline: (§1)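 P. falciparum (D6, W2) cultured in type A+ human erythrocytes, RPMI-1640 with NaHCO3, HEPES and 10% heat-inactivated human plasma, 37 °C under 5% O2/5% CO2/90% N2. Infected red cells at 0.5-1.0% parasitemia, 1.0% hematocrit exposed to compound, duplicate seven-point series, 24 h; then 0.5 μCi [3H]hypoxanthine per well for 18 h more. Filter harvest, scintillation counting; IC50 by nonlinear regression versus zero-drug controls.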

Plasmodium falciparum [2] = assay: Antiplasmodial activity against chloroquine-resistant Plasmodium falciparum W2 infected human erythrocytes as [3H]hypoxanthine uptake after 24 hrs; format: functional, organism-based; outline: as §1
[3] = Selectivity index, ratio of ED50 for human KB cells to IC50 for […] Plasmodium falciparum D6; format: functional
[4] = Selectivity index, ratio of ED50 for human KB cells to IC50 for chloroquine-resistant Plasmodium falciparum W2; format: functional
KB = assay: Cytotoxicity against human KB cells after 72 hrs by SRB assay; format: functional; settings: read-out: ED50 (the source's name)
Outline: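 KB-3 cells grown in DMEM with 10% FBS at 37 °C and 5% CO₂ to 60–70% confluence, then used 1 day after a medium change. Samples were dissolved in DMSO and serially diluted in 10% aqueous DMSO. 5×10⁴ cells were exposed for 72 h at 37 °C, then TCA-fixed, stained with 0.4% SRB and read at 515 nm. Zero-day control was subtracted and values expressed relative to solvent control; ED50 by nonlinear regression.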

SMILES | IC50 (Plasmodium falciparum [1]) [nM] | IC50 (Plasmodium falciparum [2]) [nM] | Selectivity Index [3] | Selectivity Index [4] | EC50 (KB) [nM]
COc1cc2c3cc1Oc1c(OC)c(OC)cc4c1[C@H](Cc1ccc(cc1)Oc1cc(ccc1O)C[C@@H]3N(C)CC2)N(C)CC4 | 42 | 67 | 350 | 220 | 15000
COc1ccc2cc1Oc1cc3c(cc1OC)CCN(C(C)=O)[C@H]3Cc1ccc(cc1)Oc1c3c(cc4c1[C@H](C2)N(C)CC4)OCO3 | 2320 | 1200 | 3.6 | 7 | 8360
CN1CCc2cc3c4cc2[C@@H]1Cc1ccc(O)c(c1)Oc1ccc(cc1)C[C@H]1c2c(cc(O)c(c2O4)O3)CCN1C | 90 | 259 | 55 | 19 | 4900
COc1ccc2cc1Oc1ccc(cc1)C[C@H]1c3c(cc4c(c3Oc3cc5c(cc3OC)CCN(C)[C@@H]5C2)OCO4)CCN1C [CEPHARANTHINE] | 231 | 478 | 42 | 20 | 9700
COc1ccc2cc1Oc1ccc(cc1)C[C@H]1c3c(cc(OC)c(O)c3Oc3cc4c(cc3OC)CCN(C)[C@@H]4C2)CCN1C [HOMOAROMOLINE] | 173 | 474 | 60 | 22 | 10400
COc1ccc2cc1Oc1ccc(cc1)C[C@H]1c3cc(c(OC)cc3CCN1C)Oc1c(O)c(OC)cc3c1[C@@H](C2)NCC3 | 115 | 210 | 92 | 50 | 10400
COc1cc2c3c(c1O)Oc1cc4c(cc1O)CCN(C)[C@H]4Cc1ccc(O)c(c1)Oc1ccc(cc1)C[C@@H]2NCC3 | 883 | 1590 | 20 | 11 | 17800
COc1ccc2cc1Oc1cc3c(nccc3cc1OC)Cc1ccc(cc1)COc1c(OC)cc3c(c1O)[C@H](C2)N(C)CC3 | 115 | 66 | 130 | 220 | 14700
COc1ccc2cc1Oc1ccc(cc1)C[C@H]1c3cc(c(OC)cc3CC[N+]1(C)[O-])Oc1c(OC)c(OC)cc3c1[C@H](C2)N(C)CC3 (some centres undefined) | 1980 | 948 | >16 | >34 | > 31300
COc1cc2c3cc1Oc1c(OC)c(OC)cc4c1[C@@H](Cc1ccc(O)c(c1)Oc1ccc(cc1)C[C@@H]3N(C)CC2)N(C)CC4 [BERBAMINE] | 128 | 313 | 72 | 29 | 9210
COc1cc2c3cc1Oc1c(O)c(OC)cc4c1[C@@H](Cc1ccc(O)c(c1)Oc1ccc(cc1)C[C@@H]3N(C)CC2)N(C)CC4 [OBAMEGINE] | 354 | 825 | 40 | 17 | 14100
COc1cc2ccnc3c2cc1Oc1cc(ccc1O)C[C@H]1c2c(cc(OC)c(c2O)OCc2ccc(cc2)C3)CCN1C | 110 | 59 | >310 | >580 | > 33900
COc1cc2c3cc1Oc1c(O)c(OC)cc4c1[C@H](Cc1ccc(O)c(c1)Oc1ccc(cc1)C[C@@H]3N(C)CC2)N(C)CC4 | 232 | 623 | 16 | 6 | 3700
COc1ccc2cc1Oc1ccc(cc1)C[C@@H]1NCCc3cc(OC)c4c(c31)Oc1cc3c(cc1O4)CCN(C)[C@H]3C2 [TRILOBINE] | 169 | 451 | 49 | 19 | 8300
COc1ccc(C[C@H]2c3cc(Oc4cc(OC)c(OC)cc4C[C@H]4c5cc(O)c(OC)cc5CCN4C)c(OC)cc3CCN2C)cc1O | 61 | 164 | >490 | >180 | > 29900
COc1ccc2cc1Oc1ccc(cc1)C[C@H]1c3cc(c(OC)cc3CCN1C)Oc1c(O)c(OC)cc3c1[C@H](C2)N(C)CC3 [FANGCHINOLINE] | 179 | 306 | 51 | 30 | 9210
COc1ccc2cc1Oc1ccc(cc1)C[C@@H]1NCCc3cc(OC)c(cc31)Oc1c(O)c(OC)cc3c1[C@@H](C2)N(C)CC3 | 118 | 218 | 23 | 12 | 2700
COc1cc2c3cc1Oc1c(O)c(OC)cc4c1[C@@H](Cc1ccc(cc1)Oc1cc(ccc1O)C[C@H]3N(C)CC2)N(C)CC4 | 29 | 105 | 300 | 82 | 8600

SMILES | IC50 (Plasmodium falciparum [1]) [nM] | IC50 (Plasmodium falciparum [2]) [nM] | Selectivity Index [3] | Selectivity Index [4] | EC50 (KB) [nM]
COc1ccc2cc1Oc1cc3c(cc1OC)CCN=C3Cc1ccc(cc1)COc1c(OC)cc3c(c1O)[C@H](C2)N(C)CC3 | 346 | 169 | >98 | >200 | > 33800
COc1ccc2cc1Oc1ccc(cc1)C[C@H]1c3cc(c(OC)cc3CCN1C)Oc1c(O)c(OC)cc3c1[C@@H](C2)N(C)CC3 | 199 | 378 | 54 | 28 | 10700
COc1ccc2cc1Oc1ccc(cc1)C[C@@H]1c3c(cc(OC)c(O)c3Oc3cc4c(cc3OC)CCN(C)[C@@H]4C2)CCN1C | 64 | 192 | 64 | 21 | 4110
COc1cc2c3cc1Oc1c(O)c(OC)cc4c1[C@H](Cc1ccc(O)c(c1)Oc1ccc(cc1)C[C@H]3N(C)CC2)N(C)CC4 | 134 | 609 | 130 | 29 | 17500
COc1ccc2cc1Oc1ccc(cc1)C[C@H]1c3cc(c(OC)cc3CCN1C)Oc1c(OC)c(OC)cc3c1[C@@H](C2)NCC3 | 106 | – | 95 | – | –
COc1ccc2cc1Oc1ccc(cc1)C[C@@H]1c3c(cc(OC)c(O)c3Oc3cc4c(cc3OC)CCN[C@@H]4C2)CCN1C | 106 | 375 | 92 | 26 | 9800
COc1cc2c3cc1Oc1c(OC)c(OC)cc4c1[C@@H](Cc1ccc(O)c(c1)Oc1ccc(cc1)C[C@@H]3N(C)CC2)NCC4 | 47 | 193 | 149 | 36 | 7100
COc1cc2c3cc1Oc1c(O)c(OC)cc4c1[C@H](Cc1ccc(cc1)Oc1cc(ccc1O)C[C@H]3N(C)CC2)N(C)CC4 | 446 | 1400 | 33 | 11 | 14800
COc1ccc2cc1Oc1ccc(cc1)C[C@H]1c3cc(c(OC)cc3CCN1C)Oc1c(OC)c(OC)cc3c1[C@H](C2)N(C)CC3 [FANCHININ] | 288 | 257 | 20 | 22 | 5800
COc1cc2c(cc1O)[C@H](Cc1ccc(Oc3cc(C[C@@H]4c5cc(OC)c(OC)cc5CCN4C)ccc3OC)cc1)N(C)CC2 | 213 | 227 | >150 | >140 | > 32100
COc1ccc2cc1Oc1ccc(cc1)C[C@@H]1c3cc(c(OC)cc3CCN1C)Oc1c(OC)c(OC)cc3c1[C@@H](C2)N(C)CC3 [PHAEANTHINE] | 305 | 498 | 35 | 22 | 10800
COc1ccc2cc1Oc1ccc(cc1)C[C@@H]1c3cc(c(OC)cc3CCN1C)Oc1c(O)c(OC)cc3c1[C@@H](C2)N(C)CC3 | 86 | 263 | 186 | 61 | 16100
OC(c1cc(C(F)(F)F)nc2c(C(F)(F)F)cccc12)C1CCCCN1 (centres undefined) [MEFLOQUINE] | – | 7.78 | 465 | 1080 | 8430
COc1ccc2cc1Oc1ccc(cc1)C[C@H]1c3c(cc(OC)c(O)c3Oc3cc4c(cc3OC)CCN(C)[C@H]4C2)CCN1C | 48 | 67 | 76 | 54 | 3620
COc1cc2c3c4c1Oc1cc5c(cc1O4)[C@H](Cc1ccc(O)c(c1)Oc1ccc(cc1)C[C@@H]3N(C)CC2)N(C)CC5 [COCSULINE] | 87 | 502 | 110 | – | 10000
COc1ccc2cc1Oc1ccc(cc1)C[C@H]1c3c(cc(O)c4c3Oc3cc5c(cc3O4)CCN(C)[C@H]5C2)CCN1C | 30 | – | 200 | 54 | 6000
COc1ccc2cc1Oc1cc3c(cc1OC)CCN(C(C)=O)[C@H]3Cc1ccc(cc1)Oc1c3c(cc4c1[C@@H](C2)N(C)CC4)OCO3 | 1910 | 1050 | – | 13 | 13600
CCN(CC)CCCC(C)Nc1ccnc2cc(Cl)ccc12 (centres undefined) [CHLOROQUINE] | – | – | – | – | 33700
